# Calls of active or inactive are those of the source. No cut-off for these calls is given here.
# Tests used:
# SGC-7901 [1] = experiment: Cell cycle arrest at M phase in human SGC-7901 cells assessed as upregulation of p-Histone-3 level at 0.5 to 1.5 umol/L after 48 hrs by Western blot analysis; type: functional, cell-based; details: dose micromol/L 0.5-1.5, time 48.0 hrs
# Summary of the method: (§1)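 Western blot. Cells were treated with compound concentrations or DMSO for 48 h, then lysed, and lysates were denatured, run on SDS-PAGE and transferred to nitrocellulose. After blocking in 5% skimmed milk, membranes were incubated with primary antibodies at 4 °C for 8 h, then secondary antibodies, with ECL detection.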
# MGC-803 [2] = experiment: Inhibition of Akt/mTOR signalling pathway in human MGC-803 cells assessed as decrease in AKT phosphorylation at Ser473 residue at 0.5 to 1.5 umol/L after 48 hrs by Western blot analysis; type: cell-based; details: dose micromol/L 0.5-1.5, time 48.0 hrs
# Summary of the method: (§2)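 Cells treated with graded concentrations or DMSO for 48 h, then harvested and lysed. Lysates denatured, resolved by SDS-PAGE and transferred to nitrocellulose. Membranes blocked with 5% skimmed milk and probed with primary antibodies at 4 °C for 8 h, then with secondary antibodies. Bands detected by ECL.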
# MGC-803 [3] = experiment: Inhibition of Ras/Raf/MEK/ERK signalling pathway in human MGC-803 cells assessed as downregulation of c-Myc expression at 0.5 to 1.5 umol/L after 48 hrs by Western blot analysis; type: cell-based; details: dose micromol/L 0.5-1.5, time 48.0 hrs; summary of the method: as §2
# MGC-803 [4] = experiment: Inhibition of colony formation in human MGC-803 cells at 0.5 to 1.5 umol/L after 7 days by crystal violet staining based assay; type: functional, cell-based; details: dose micromol/L 0.5-1.5, time 7.0 day
# Summary of the method: (§3)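 5000 cells per well seeded and held 24 h at 37 °C, 5% CO2, then exposed to graded concentrations (0.5, 1, 1.5 µmol/L). After 7 days the medium was removed and wells were washed twice with PBS. Colonies fixed in 4% paraformaldehyde and stained with 0.1% crystal violet.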
# HGC-27 [5] = experiment: Cell cycle arrest at G2 phase in human HGC-27 cells assessed as downregulation of CDK1 level at 0.5 to 1.5 umol/L after 48 hrs by Western blot analysis; type: functional, cell-based; details: dose micromol/L 0.5-1.5, time 48.0 hrs; summary of the method: as §1
# MGC-803 [6] = experiment: Cell cycle arrest at G2 phase in human MGC-803 cells assessed as downregulation of CDK1 level at 0.5 to 1.5 umol/L after 48 hrs by Western blot analysis; type: functional, cell-based; details: dose micromol/L 0.5-1.5, time 48.0 hrs; summary of the method: as §1
# MGC-803 [7] = experiment: Induction of apoptosis in human MGC-803 cells after 48 hrs by flow cytometry analysis; type: functional, cell-based; details: dose micromol/L 0.5-1.5, time 48.0 hrs
# HGC-27 [8] = experiment: Inhibition of Ras/Raf/MEK/ERK signalling pathway in human HGC-27 cells assessed as decrease in MEK1 phosphorylation after 48 hrs by Western blot analysis; type: cell-based; details: dose micromol/L 0.5-1.5, time 48.0 hrs; summary of the method: as §2
# PC-3 = experiment: Anticancer activity against human PC-3 cells assessed as inhibition of cell proliferation after 48 hrs by MTT assay; type: functional, cell-based; details: PC-3, 48 h
# Summary of the method: (§4)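 MTT assay with 48 h compound exposure. MTT solution was then added and incubated 4 h at 37 °C, the supernatant discarded and formazan dissolved in DMSO, with absorbance read at 490 nm. IC50 values were calculated from three independent experiments, reported as mean SD.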
# MGC-803 [9] = experiment: Inhibition of Ras/Raf/MEK/ERK signalling pathway in human MGC-803 cells assessed as decrease in c-Raf phosphorylation after 48 hrs by Western blot analysis; type: cell-based; details: dose micromol/L 0.5-1.5, time 48.0 hrs; summary of the method: as §2
# [10] = Selectivity index, ratio of IC50 for human GES1 cells to IC50 for human MGC-803 cells assessed as inhibition of cell proliferation after 48 hrs by MTT assay
# Summary of the method: (§5)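 Fold selectivity is the IC50 in GES-1 normal gastric epithelial cells divided by the IC50 in the gastric cancer line (HGC-27, MGC-803 or SGC-7901). Both IC50s come from 48 h exposure, MTT (4 h, 37 °C), DMSO solubilisation and 490 nm absorbance, with three independent experiments.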
# SGC-7901 [11] = experiment: Induction of apoptosis in human SGC-7901 cells assessed as cleavage of PARP at 0.5 to 1.5 umol/L after 48 hrs Western blot analysis; type: functional, cell-based; details: dose micromol/L 0.5-1.5, time 48.0 hrs; summary of the method: as §1
# HGC-27 [12] = experiment: Inhibition of Ras/Raf/MEK/ERK signalling pathway in human HGC-27 cells assessed as effect on RAS level at 0.5 to 1.5 umol/L after 48 hrs by Western blot analysis; type: cell-based; details: dose micromol/L 0.5-1.5, time 48.0 hrs; summary of the method: as §2
# SGC-7901 [13] = experiment: Inhibition of Ras/Raf/MEK/ERK signalling pathway in human SGC-7901 cells assessed as effect on RAS level at 0.5 to 1.5 umol/L after 48 hrs by Western blot analysis; type: cell-based; details: dose micromol/L 0.5-1.5, time 48.0 hrs; summary of the method: as §2
# HGC-27 [14] = experiment: Induction of apoptosis in human HGC-27 cells assessed as downregulation of c-IAP1 level at 0.5 to 1.5 umol/L after 48 hrs Western blot analysis; type: functional, cell-based; details: dose micromol/L 0.5-1.5, time 48.0 hrs; summary of the method: as §1
# SGC-7901 [15] = experiment: Inhibition of colony formation in human SGC-7901 cells at 0.5 to 1.5 umol/L after 7 days by crystal violet staining based assay; type: functional, cell-based; details: dose micromol/L 0.5-1.5, time 7.0 day; summary of the method: as §3
# HGC-27 [16] = experiment: Induction of apoptosis in human HGC-27 cells assessed as cleavage of caspase-7 at 0.5 to 1.5 umol/L after 48 hrs Western blot analysis; type: functional, cell-based; details: dose micromol/L 0.5-1.5, time 48.0 hrs; summary of the method: as §1
# MGC-803 [17] = experiment: Cell cycle arrest in human MGC-803 cells assessed as accumulation at G2/M phase at 0.5 to 1.5 umol/L after 48 hrs by RNase/propidium iodide staining based flow cytometry; type: functional; details: dose micromol/L 0.5-1.5, time 48.0 hrs
# Summary of the method: (§6)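 MGC-803, SGC-7901 and HGC-27 cells were seeded in 6-well plates and treated 48 h with compound or DMSO. Cells were then harvested and fixed in 70% cold ethanol at 4 °C for 8 h, and cell-cycle phase distribution was quantified by flow cytometry.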
# MCF7 = experiment: Anticancer activity against human MCF7 cells assessed as inhibition of cell proliferation after 48 hrs by MTT assay; type: functional, cell-based; details: MCF7, 48 h; summary of the method: as §4
# [18] = Selectivity index, ratio of IC50 for human GES1 cells to IC50 for human SGC-7901 cells assessed as inhibition of cell proliferation after 48 hrs by MTT assay; summary of the method: as §5
# SGC-7901 [19] = experiment: Cell cycle arrest in human SGC-7901 cells assessed as accumulation at G2/M phase at 0.5 to 1.5 umol/L after 48 hrs by RNase/propidium iodide staining based flow cytometry; type: functional; details: dose micromol/L 0.5-1.5, time 48.0 hrs; summary of the method: as §6
# MGC-803 [20] = experiment: Anticancer activity against human MGC-803 cells assessed as cell growth at 0.5 to 1.5 umol/L after 48 hrs by MTT assay relative to control; type: functional; details: dose micromol/L 0.5-1.5
# HGC-27 [21] = experiment: Anticancer activity against human HGC-27 cells assessed as inhibition of cell proliferation after 48 hrs by MTT assay; type: functional, cell-based; summary of the method: as §4
smiles,measurement,setting,value
COc1cc(N(Cc2nc3ccccc3[nH]2)S(=O)(=O)c2ccc(C)cc2)cc(OC)c1OC,Activity,SGC-7901 [1],Active
same,inhibition,MGC-803 [2],Active
same,inhibition,MGC-803 [3],Active
same,inhibition,MGC-803 [4],Active
same,Activity,HGC-27 [5],Active
same,Activity,MGC-803 [6],Active
same,Activity,MGC-803 [7],Dose-dependent effect
same,inhibition,HGC-27 [8],Dose-dependent effect
same,IC50,PC-3,3.34 µM
same,inhibition,MGC-803 [9],Dose-dependent effect
same,Ratio IC50,[10],14.9
same,Activity,SGC-7901 [11],Active
same,inhibition,HGC-27 [12],inactive
same,inhibition,SGC-7901 [13],inactive
same,Activity,HGC-27 [14],Active
same,inhibition,SGC-7901 [15],Active
same,Activity,HGC-27 [16],Active
same,Activity,MGC-803 [17],Active
same,IC50,MCF7,5.4 µM
same,Ratio IC50,[18],6.6
same,Activity,SGC-7901 [19],Active
same,fold change (FC),MGC-803 [20],<2
same,Activity,HGC-27 [21],Dose-dependent effect
same,IC50,"HGC-27 [21]; HGC-27, 48 h",1.61 µM
